Measured values collected from several papers.
Lines come from different studies, so protocols differ.
Target: Dual specificity mitogen-activated protein kinase kinase 1 (MAP2K1, Homo sapiens, UniProt Q02750)

Cc1ccc(NC(=O)c2ccnc(C(F)(F)F)c2)cc1-c1cc(OCCO)nc(N2CCOCC2)c1  remaining binding (binding, competition with immobilised ligand; 1 µM): 86%
CO[C@@H]1[C@H](N(C)C(=O)c2ccccc2)C[C@H]2O[C@]1(C)n1c3ccccc3c3c4c(c5c6ccccc6n2c5c31)C(=O)NC4  inhibition (enzyme activity, inhibitor; 1 µM): 30%
CCCCC(=O)Nc1ccc(-c2ccc3ncn(CCC)c(=O)c3c2)cn1  remaining binding (binding, competition with immobilised ligand; 0.5 µM): 52%
COc1ccc2oc(-c3ccc4nc(N)oc4c3)c/c(=N\c3ccccc3NC(=O)CCN)c2c1  remaining binding (binding; 1 µM): 102%
COc1ccc2[nH]c3c4[nH]c5ccc(OC)cc5c4c4c(c3c2c1)C(=O)NC4=O  remaining binding (binding, competition with immobilised ligand; 1 µM): 70%
C=CC(=O)N1CCC[C@@H](n2nc(-c3ccc(Oc4ccccc4)cc3)c3c(N)ncnc32)C1  inhibition (enzyme activity, inhibitor; 1 µM): 84%
Cc1cc(O)c(-c2ccc([C@@H](C)CN(C)C)cc2)c2c1[nH]c(=O)c1sccc12  inhibition (enzyme activity, inhibitor; 0.1 µM): 8.68%
N#Cc1ccc(NC(=O)Nc2ccccc2)cc1  remaining binding (cell-free assay, competition with immobilised ligand; 25 µM): 66%
